Test results reported in the RNAGym collection of RNA variant scans (doi:10.1126/science.aae0568).
Variants at the floor of the assay were thinned out.

B1: tRNA (parent)
chain: GUUCCGUUGGCGUAAUGGUAACGCGUCUCCCUCCUAAGGAGAAGACUGCGGGUUCGAGUCCCGUACGGAACG

Variants of: B1
Experiment: yeast fitness relative to wild type (ratio to wild type); higher = fitter; tRNA-Arg(CCU), competitive growth, 37 C, YPD
How it was run: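 Variants of the tRNA-Arg(CCU) gene were chemically synthesised with a 3% per-site mutation rate across 69 sites and placed at the native genomic locus in Saccharomyces cerevisiae. Six parallel replicates of the pooled strains were competed in YPD at 37°C for 24 hours, and gene amplicons from the start and end populations were read by 100-nucleotide paired-end sequencing. Darwinian fitness relative to wild type was derived from changes in genotype frequencies. Genotypes required ≥ 100 starting reads, and estimates < 0.5 were set to 0.5.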

Compared with C5A G39C C46G, C5A G39C G63A is lower in yeast fitness: 0.547 for the first, ≤ 0.5 for the second.

Going from C5A G41A to C5A G41A A57U, the yeast fitness falls from 0.873 to ≤ 0.5.

First: C5A G41A A70G
Second: C5A G44A
The yeast fitness of the first is lower: 0.604 for the first, 0.716 for the second.

Going from C5A G44C to C5A G44C G48A G51A, the yeast fitness falls from 0.8 to 0.609.

Compared with C5A G44C U54C, C5A G48A C60A is lower in yeast fitness: 0.556 for the first, ≤ 0.5 for the second.

Going from C5A G48C C62U to C5A G48C G51C U53A C66A, the yeast fitness falls from 0.629 to 0.559.

Going from C5A G50A to C5A G50A U53C C62A A69U, the yeast fitness falls from 0.87 to ≤ 0.5.

C5A G51A C61G and C5A G52A G63A cannot be ordered by yeast fitness: ≤ 0.5 for the first, ≤ 0.5 for the second.

C5A G52A G68A and C5A G52C G67U A69U cannot be ordered by yeast fitness: ≤ 0.5 for the first, ≤ 0.5 for the second.

Going from C5A G56A to C5A G56C, the yeast fitness falls from 1 to 0.666.

First: C5A G58A
Second: C5A G58C
The yeast fitness of the first is higher: 0.909 for the first, 0.867 for the second.

First: C5A G63A C66U
Second: C5A G63C
The yeast fitness of the first is lower: 0.651 for the first, 0.761 for the second.

Going from C5A G67A to C5A G67A A69U, the yeast fitness falls from 0.933 to 0.523.

First: C5A G68A
Second: C5A G68C
The yeast fitness of the first is higher: 0.82 for the first, 0.802 for the second.

Compared with C5A U7A, C5A U7A G52A G67A is lower in yeast fitness: 0.636 for the first, ≤ 0.5 for the second.

Going from C5A U7C to C5A U7C C22G C24U A37C G51C C55U U59G, the yeast fitness falls from 0.655 to ≤ 0.5.

Going from C5A U7C C31U to C5A U7C C34A G41C C60U A70U, the yeast fitness falls from 0.605 to ≤ 0.5.

C5A U7C C62U and C5A U7C G63C cannot be ordered by yeast fitness: ≤ 0.5 for the first, ≤ 0.5 for the second.

C5A U7C U19A G38C A42G C49G C55A A57C and C5A U7C U19C cannot be ordered by yeast fitness: ≤ 0.5 for the first, ≤ 0.5 for the second.

C5A U7C U59A and C5A U8A U16G A20U A36G A57G G68A cannot be ordered by yeast fitness: ≤ 0.5 for the first, ≤ 0.5 for the second.

First: C5A U8C A21G A45C G56C
Second: C5A U8C A21G A45C G56C C66U
The yeast fitness of the first is higher: 0.554 for the first, ≤ 0.5 for the second.

Compared with C5A U8C A21G A45C U47G G56C, C5A U8C C11A A15G C27U A42U C61A C62U is higher in yeast fitness: ≤ 0.5 for the first, 0.502 for the second.

Compared with C5A U8C C11U G18A C31A A37U G67C, C5A U8C G38A C62G is higher in yeast fitness: ≤ 0.5 for the first, 0.643 for the second.

Going from C5A U8C G52A G58C to C5A U8C U13C A40G, the yeast fitness rises from ≤ 0.5 to 0.522.

Compared with C5A U8C U35C G44A G48C C55G A69U, C5A U8G A37U G51A G52C A57G U59C is higher in yeast fitness: ≤ 0.5 for the first, 0.52 for the second.

First: C5A U8G U19C A37U G51A G52C U59C
Second: C5A U13A A45C A69C
The yeast fitness of the first is lower: ≤ 0.5 for the first, 0.542 for the second.

C5A U13A A70C and C5A U13A C30G A69C cannot be ordered by yeast fitness: ≤ 0.5 for the first, ≤ 0.5 for the second.

Compared with C5A U13A U59A U64G, C5A U13C is higher in yeast fitness: ≤ 0.5 for the first, 0.926 for the second.

First: C5A U13C C29U
Second: C5A U13C C29U C66U
The yeast fitness of the first is lower: ≤ 0.5 for the first, 0.549 for the second.

Going from C5A U13C U19C C33G to C5A U13G C24G C31A, the yeast fitness rises from ≤ 0.5 to 0.514.

Going from C5A U13G C34G A45U to C5A U13G C34G C62G, the yeast fitness falls from 0.619 to ≤ 0.5.

First: C5A U13G U32A A42U G52A U54A C60G
Second: C5A U16A A42C
The yeast fitness of the first is higher: 0.649 for the first, ≤ 0.5 for the second.

Compared with C5A U16A A45U, C5A U16A C62U is lower in yeast fitness: 0.593 for the first, ≤ 0.5 for the second.

C5A U16A G17A A42C and C5A U16C A21C C33U A40G G63C cannot be ordered by yeast fitness: ≤ 0.5 for the first, ≤ 0.5 for the second.

Compared with C5A U16C A42U, C5A U16C A42U A57G is lower in yeast fitness: 0.672 for the first, ≤ 0.5 for the second.

First: C5A U16C C33U G63C
Second: C5A U16C U59G C66U
The yeast fitness of the first is lower: ≤ 0.5 for the first, 0.533 for the second.

Going from C5A U16G C27U C29U A36U G41A to C5A U19A, the yeast fitness rises from 0.589 to 0.843.

Going from C5A U19A A20C C24G C34G to C5A U19A A57U, the yeast fitness rises from ≤ 0.5 to 0.561.

Compared with C5A U19A C27U C55U, C5A U19A C30G is higher in yeast fitness: ≤ 0.5 for the first, 0.594 for the second.

First: C5A U19A C62A A69U
Second: C5A U19A C66U
The yeast fitness of the first is lower: ≤ 0.5 for the first, 0.66 for the second.

C5A U19A G38C A57C C62U and C5A U19A G38C U53C C61G G67A A69C cannot be ordered by yeast fitness: ≤ 0.5 for the first, ≤ 0.5 for the second.

First: C5A U19C U26G A36C
Second: C5A U26A
The yeast fitness of the first is lower: 0.571 for the first, 0.717 for the second.

First: C5A U26A C31A C49U
Second: C5A U26A C33A A43C G56C
The yeast fitness of the first is lower: ≤ 0.5 for the first, 0.597 for the second.

C5A U28A A40U C61G and C5A U28C C30U A36C A42G cannot be ordered by yeast fitness: ≤ 0.5 for the first, ≤ 0.5 for the second.

First: C5A U28C G63C
Second: C5A U28G
The yeast fitness of the first is lower: 0.534 for the first, 0.609 for the second.

Going from C5A U28G A65U to C5A U32A, the yeast fitness rises from ≤ 0.5 to 0.784.

C5A U32A A36C and C5A U32A A36C A70G cannot be ordered by yeast fitness: ≤ 0.5 for the first, ≤ 0.5 for the second.

First: C5A U32C
Second: C5A U32C A65C
The yeast fitness of the first is higher: 0.928 for the first, 0.68 for the second.

C5A U32C C60U C61G and C5A U32G C49G cannot be ordered by yeast fitness: ≤ 0.5 for the first, ≤ 0.5 for the second.

Going from C5A U35A to C5A U35C A57C, the yeast fitness falls from 0.73 to ≤ 0.5.

Compared with C5A U35C G44A G48C, C5A U35C G44A G48C C55G A69U is higher in yeast fitness: ≤ 0.5 for the first, 0.56 for the second.

Compared with C5A U35C G44A G48C C55G C66G, C5A U35G is higher in yeast fitness: ≤ 0.5 for the first, 0.636 for the second.

C5A U35G A69C and C5A U35G G41A G56A cannot be ordered by yeast fitness: ≤ 0.5 for the first, ≤ 0.5 for the second.

First: C5A U35G G41A G56A A70C
Second: C5A U35G G41A G56A C66U
The yeast fitness of the first is higher: 0.543 for the first, ≤ 0.5 for the second.

First: C5A U35G G68C
Second: C5A U47A
The yeast fitness of the first is lower: ≤ 0.5 for the first, 0.786 for the second.

C5A U47A C55A G68A and C5A U47C G51A A65C cannot be ordered by yeast fitness: ≤ 0.5 for the first, ≤ 0.5 for the second.

Compared with C5A U53A, C5A U53A U59A A69U is lower in yeast fitness: 0.722 for the first, 0.712 for the second.

First: C5A U53C C62U
Second: C5A U54C
The yeast fitness of the first is lower: ≤ 0.5 for the first, 0.722 for the second.

Compared with C5A U54C A65U, C5A U54C A70U is higher in yeast fitness: ≤ 0.5 for the first, 0.532 for the second.

First: C5A U54G A65U
Second: C5G
The yeast fitness of the first is lower: ≤ 0.5 for the first, 0.992 for the second.

Going from C5G A14C to C5G A14C A36C A45C G48A, the yeast fitness falls from 0.625 to ≤ 0.5.

C5G A14C A37G A69U and C5G A14C A37G C46U G68C cannot be ordered by yeast fitness: ≤ 0.5 for the first, ≤ 0.5 for the second.

Going from C5G A14C A37G C62G to C5G A14C A37G G52U C62G, the yeast fitness falls from 0.561 to ≤ 0.5.

C5G A14C C29A C31G A36G U54A and C5G A14C C29A C31G G56A cannot be ordered by yeast fitness: ≤ 0.5 for the first, ≤ 0.5 for the second.

First: C5G A14C C29A C31G U54A
Second: C5G A14C C29A C31G U54A A70G
The yeast fitness of the first is higher: 0.638 for the first, 0.531 for the second.

C5G A14C C29A C31G U54G and C5G A14C C29U C33G A65C cannot be ordered by yeast fitness: ≤ 0.5 for the first, ≤ 0.5 for the second.

C5G A14C C30U and C5G A14C C30U C49U C61A cannot be ordered by yeast fitness: ≤ 0.5 for the first, ≤ 0.5 for the second.

C5G A14C C31G and C5G A14C G18A A40G C46U C49U U53A cannot be ordered by yeast fitness: ≤ 0.5 for the first, ≤ 0.5 for the second.

C5G A14C G18A C49U and C5G A14C G18A U19C A43G A45C C46U cannot be ordered by yeast fitness: ≤ 0.5 for the first, ≤ 0.5 for the second.

C5G A14C G44C and C5G A14C U16A C30U G38C G41C C66U cannot be ordered by yeast fitness: ≤ 0.5 for the first, ≤ 0.5 for the second.

Compared with C5G A14G A65U, C5G A14G C24G A40U G48C C60U A69C is higher in yeast fitness: 0.538 for the first, 0.601 for the second.

Compared with C5G A14G C27G, C5G A14G C33A G56A C61A is higher in yeast fitness: ≤ 0.5 for the first, 0.583 for the second.

C5G A14G C33A G56A U59C C61A and C5G A14G G17A A20G U32C G56C C60G cannot be ordered by yeast fitness: ≤ 0.5 for the first, ≤ 0.5 for the second.

C5G A14G G44C C62U C66U A69C and C5G A14G G63C cannot be ordered by yeast fitness: ≤ 0.5 for the first, ≤ 0.5 for the second.

Compared with C5G A14U, C5G A14U A37U A45C is lower in yeast fitness: 0.607 for the first, ≤ 0.5 for the second.

Going from C5G A14U A43G G67C to C5G A14U C24U C55G A70U, the yeast fitness falls from 0.56 to ≤ 0.5.

C5G A14U C29U C33G A43U U54C and C5G A14U C49U C61U cannot be ordered by yeast fitness: ≤ 0.5 for the first, ≤ 0.5 for the second.

C5G A14U C60A and C5G A14U G18A A21U C31U C60U C61U C66G cannot be ordered by yeast fitness: ≤ 0.5 for the first, ≤ 0.5 for the second.

Going from C5G A14U G25A G48C C61A to C5G A14U G25A G48C C61A C62U, the yeast fitness falls from 0.528 to ≤ 0.5.

C5G A14U G38A A40U G50C C60G A70G and C5G A14U G38C G39C C61U cannot be ordered by yeast fitness: ≤ 0.5 for the first, ≤ 0.5 for the second.

First: C5G A14U G67A
Second: C5G A14U U16C G18A A21U A42G G68A
The yeast fitness of the first is higher: 0.612 for the first, ≤ 0.5 for the second.

First: C5G A14U U16C G18C U32A
Second: C5G A14U U16C G18C U32A C62U
The yeast fitness of the first is higher: 0.556 for the first, ≤ 0.5 for the second.

Compared with C5G A14U U28C C46G C61U, C5G A15C A42C is higher in yeast fitness: ≤ 0.5 for the first, 0.584 for the second.

With C5G A15C A42C G52A U53A the yeast fitness was ≤ 0.5.
